LANA-H2B inh: blocks KSHV LANA binding to histone H2A/H2B; 320,000 tested, 0.6% active; Q9QR71; cell-free LANA-H2A/H2B peptide, fluorescence polarization; inhibition, % (test concentration not listed); AID 2629; in the data active = inhibition mostly above about 10%, no sharp cut-off; inactive = mostly below about 6.7%
RanGTP-Impb inh: inhibitors of RanGTP-importin-beta interaction, primary screen, biochemical, FRET, CFP-Ran, YFP-importin-beta, homogeneous; cell-free CFP-Ran/YFP-importin-beta FRET ratio; inhibition, % (concentration not given with the values); 300,000 tested, 1.1% active; AID 2216;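 active = more than half of the replicate wells show a fall in the fluorescence ratio signal beyond about 16%, limit read from the data, passing the limit was not always enough; inconclusive = exactly half of the replicate wells pass the set limit; inactive = fewer than half of replicates pass the limit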
HDAC3 inh: inhibitors of human histone deacetylase 3 | recombinant HDAC3, fluorogenic peptide/trypsin coupled, fluorescence | O15379 | inhibition, % at 8.3 µM | 320,000 tested, 0.15% active; in the data active = inhibition above about 26%, passing the limit was not always enough; inconclusive = no clear call, values can overlap the other calls
Target sequence (O15379 whole entry, looked up): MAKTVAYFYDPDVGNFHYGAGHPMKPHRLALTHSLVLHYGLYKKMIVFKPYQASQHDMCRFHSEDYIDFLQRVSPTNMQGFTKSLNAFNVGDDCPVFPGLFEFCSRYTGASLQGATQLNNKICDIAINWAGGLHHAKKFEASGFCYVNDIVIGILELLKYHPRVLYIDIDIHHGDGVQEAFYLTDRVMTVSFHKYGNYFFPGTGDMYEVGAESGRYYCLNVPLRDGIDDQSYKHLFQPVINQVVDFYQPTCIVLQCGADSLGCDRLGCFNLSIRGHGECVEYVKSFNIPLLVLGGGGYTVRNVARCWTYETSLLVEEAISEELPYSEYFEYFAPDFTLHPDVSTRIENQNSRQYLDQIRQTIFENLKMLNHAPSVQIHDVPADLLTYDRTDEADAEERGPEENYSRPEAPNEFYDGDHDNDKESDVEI
Runt-CBFb FRET: blocks binding of human RUNX1 Runt domain to CBFb | Cerulean-Runt/Venus-CBFb FRET ratio 530/480, 1 h | AID 1496 | inhibition, % at 20 µM | 220,000 tested, 0.46% active;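 active = inhibition over about 50% at 20 µM in the single-dose screen, limit read from the data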
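Buffer or medium: Tris pH 7.5 buffer with BSA. Assay system: Cerulean-labeled Runt domain protein. Amount: each fluorescent fusion protein 100 nM. Read-out basis: loss of energy transfer signal. Incubation: 1 h compound exposure, room temperature. Probe or stimulus: Venus-CBFb binding partner, 100 nM. Detection: FRET, excitation 422 nm, emission at 530 and 480 nm.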
CaV13 FRET inh: Disruptors of the CACNA1D IQ motif to Ca2+-dependent inactivation inhibitor domain association, primary screening, Förster resonance energy transfer in intact living …; AID 743397; inhibition, % at 12.3 µM; 340,000 tested, 0.098% active; HEK cells, CFP/YFP FRET ICDI-IQ, plate reader, 10 min; percent FRET-ratio fall versus neutral wells;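 active = mean replicate inhibition of at least 30% and at least 1% of replicates passing that level; inconclusive = only one of the two criteria is met; inactive = neither criterion is met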
Runt-SMMHC FRET: blocks binding of human RUNX1 Runt domain to CBFb-SMMHC; 220,000 tested, 0.74% active; inhibition, % at 20 µM; Q01196+Q13951; Cerulean-Runt/Venus-CBFb-SMMHC FRET ratio 530/480, 1 h;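 active = mean inhibition across duplicate retests at 20 µM reaching about 50%, limit read from the data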;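 also: inhibitors lower the FRET ratio by blocking Runt binding to CBFb-SMMHC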
Each line names hits and unclear results; the compound was inactive in the other large screens. Shown are actives, neighbours in structure and some others; about 1.9% of the full set was active somewhere.

CN(CC(=O)OCC(=O)NCc1ccccc1)S(=O)(=O)c1ccc(F)cc1	LANA-H2B inh active (no result: RanGTP-Impb inh, Runt-CBFb FRET, Runt-SMMHC FRET)
Clc1ccc(CN2CCCCCCC2)cc1	none
O=C(O)c1ccc(Cl)c(S(=O)(=O)Nc2ccc3[nH]c(=O)[nH]c3c2)c1	RanGTP-Impb inh 22
Cc1ccc2c(c1)C(=O)N1[C@H]3c4cc(C)ccc4OC[C@@H]3[C@H](c3ccccc3)[C@]1(C)C(=O)N2	LANA-H2B inh 104 (no result: RanGTP-Impb inh, Runt-CBFb FRET, Runt-SMMHC FRET)
CCCCCCNC(=O)C(C#N)c1nc2ccccc2nc1N1CCOCC1 (stereo not given)	none (no result: CaV13 FRET inh)
NC(=O)[C@@H]1CCCN1Cc1c(C(=O)N2CCN(C3CCCCC3)CC2)nc2ccccn12	RanGTP-Impb inh 111.5 (no result: Runt-CBFb FRET, Runt-SMMHC FRET)
N#CC(C(=O)NCCc1ccccc1)c1nc2ccccc2nc1N1CCCCC1 (stereo not given)	RanGTP-Impb inh 36.7 (no result: CaV13 FRET inh)
CCCCN1CC[C@H]2C=CC[C@@H](C(=O)Nc3ccc(Cl)c(C(F)(F)F)c3)[C@H]2C1=O	none (no result: Runt-CBFb FRET, Runt-SMMHC FRET)
O=C(NCCCN1CCCC1)c1ccc2c(c1)N(Cc1cccc(Cl)c1)C(=O)c1ccccc1S2=O (stereo not given)	none (no result: Runt-CBFb FRET, Runt-SMMHC FRET)
COc1ccc2nc(Nc3sc4c(c3C(N)=O)CCCC4)sc2c1	Runt-SMMHC FRET 67 (no result: RanGTP-Impb inh)
Fc1ccc(NC(=S)N2CCN(c3cccc(C(F)(F)F)c3)CC2)cc1	RanGTP-Impb inh 27
Cn1cc(CCC(=O)NCc2cccc(Cl)c2)c2ccccc21	none (no result: Runt-CBFb FRET, Runt-SMMHC FRET)
C=CCn1c(=N)c(C#N)cc2c(=O)n3ccccc3nc21	RanGTP-Impb inh active, CaV13 FRET inh 33, Runt-SMMHC FRET 75
Cc1c(C#N)c(NC(=O)CCl)n(Cc2ccc(F)cc2)c1C	none
Cc1ccc2nc(NCCO)nc(-c3ccccc3)c2c1	RanGTP-Impb inh 29.5
O=C(c1ccco1)N1N=C(c2ccco2)CC1c1ccc(Cl)cc1Cl (stereo not given)	LANA-H2B inh active (no result: RanGTP-Impb inh, Runt-CBFb FRET, Runt-SMMHC FRET)
COc1ccc(C(=O)CCN2CCCCCC2)cc1	LANA-H2B inh 12.2, RanGTP-Impb inh inconclusive
COc1cccc(/C=N/NC(=O)c2ccc3nc[nH]c3c2)c1O	none
Cc1cccc(C)c1N1CCN(S(=O)(=O)c2ccccc2)CC1	none
COCC(=O)N1CCCN(c2nc3c(C)cccc3cc2C#N)CC1	RanGTP-Impb inh 57
COc1ccc(OCCN2CCN(C(=O)c3ccc(OC)cc3)CC2)cc1	LANA-H2B inh 14.1 (no result: Runt-CBFb FRET, Runt-SMMHC FRET)
CN1/C(=C\C=N\O)C(C)(C)c2ccccc21	none
Cc1cccc(NC(=O)CN2C(=O)N/C(=C\c3ccc(-c4cccc(C(=O)O)c4)o3)C2=O)c1	LANA-H2B inh 113, RanGTP-Impb inh 26, Runt-CBFb FRET 85, Runt-SMMHC FRET 80
CC(C)c1nnc(NC(=O)Cc2cccs2)s1	none
CCOC(=O)c1c(C)[nH]c(C(=O)COC(=O)c2cccnc2Cl)c1C	none (no result: RanGTP-Impb inh, Runt-CBFb FRET, Runt-SMMHC FRET)
CCOC(=O)C1(Cc2ccccc2)CCN(Cc2cnc(N3CCOCC3)s2)CC1	LANA-H2B inh 52.6
Cc1cc(NC(=O)CC(F)(F)F)n(-c2ccccc2)n1	none
Cc1ccc2nc(N3CC(C)OC(C)C3)nc(-c3ccccc3)c2c1 (stereo not given)	RanGTP-Impb inh inconclusive, HDAC3 inh inconclusive (no result: Runt-CBFb FRET, Runt-SMMHC FRET)
CC(=O)N1CC(=O)N=C1SCC(=O)Nc1nc(C)c(-c2ccccc2)s1	RanGTP-Impb inh inconclusive, HDAC3 inh 26
CC(=O)c1c[nH]c(C(=O)NCC2CCCO2)c1 (stereo not given)	none (no result: CaV13 FRET inh)
CC1=C([N+](=O)[O-])C(c2ccccc2C(F)(F)F)NC(=O)N1C (stereo not given)	LANA-H2B inh 30
O=C(C1CCCCC1)N1C[C@H](O)[C@@H](n2cc(-c3ccc(F)cc3)nn2)C[C@@H]1c1ccccc1	none (no result: LANA-H2B inh, RanGTP-Impb inh, HDAC3 inh, Runt-CBFb FRET, Runt-SMMHC FRET)
CCCN(CCC)c1nc2ccccc2nc1C(C#N)C(=O)OC(C)COC (stereo not given)	RanGTP-Impb inh 23.1 (no result: Runt-CBFb FRET, CaV13 FRET inh, Runt-SMMHC FRET)
CC1CCN(Cc2ccc(NC(=O)CC3Oc4ccccc4NC3=O)cc2)CC1 (stereo not given)	CaV13 FRET inh 52
Nc1ccc(O)c(C(=O)O)c1	none (no result: Runt-CBFb FRET, CaV13 FRET inh, Runt-SMMHC FRET)
Cc1n[nH]c(=O)c2c(NC(=O)CSc3nn(-c4ccc(F)cc4)c(=S)s3)oc(C)c12	HDAC3 inh 45 (no result: Runt-CBFb FRET, Runt-SMMHC FRET)
CN1CCCC1CCNc1ccc2oc3ccccc3c(=O)c2c1 (stereo not given)	none (no result: Runt-CBFb FRET, Runt-SMMHC FRET)
O=C(C[n+]1ccccc1)Nc1ccccc1[N+](=O)[O-]	LANA-H2B inh 111 (no result: Runt-CBFb FRET, Runt-SMMHC FRET)
